Assay outcomes deposited in PubChem BioAssay by several laboratories.
Hits are enriched below; roughly 3.9% of the tested compounds scored in any of these assays.
SR-BI DiI inh = inhibitors of mouse SR-BI mediated HDL lipid uptake; Q61009; ldlA[mSR-BI] CHO cells, DiI-HDL uptake fluorescence, 3 h; inhibition, % at 12.5 µM; 320,000 compounds, 0.96% hits; AID 488896;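 active = mean replicate inhibition of at least 70% and a set share of replicates each scoring 70 or more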
HIF act = HIF pathway transcriptional activation; U2OS HRE-luciferase reporter, luminescence; normalized: DMSO 0%, desferrioxamine 100%; activation, % at 7.5 µM (by protocol); 300,000 compounds, 0.32% hits; AID 1910;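 active = mean activation of at least 10% of the iron chelator positive control signal, with at least half of replicates also reaching 10%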
AHR act = activators of human aryl hydrocarbon receptor; AHR-responsive luciferase reporter cells, luminescence; activation, % at 5 µM; 320,000 compounds, 2.5% hits; in the data active = activation above about 47%
Target sequence (P35869 whole entry, looked up): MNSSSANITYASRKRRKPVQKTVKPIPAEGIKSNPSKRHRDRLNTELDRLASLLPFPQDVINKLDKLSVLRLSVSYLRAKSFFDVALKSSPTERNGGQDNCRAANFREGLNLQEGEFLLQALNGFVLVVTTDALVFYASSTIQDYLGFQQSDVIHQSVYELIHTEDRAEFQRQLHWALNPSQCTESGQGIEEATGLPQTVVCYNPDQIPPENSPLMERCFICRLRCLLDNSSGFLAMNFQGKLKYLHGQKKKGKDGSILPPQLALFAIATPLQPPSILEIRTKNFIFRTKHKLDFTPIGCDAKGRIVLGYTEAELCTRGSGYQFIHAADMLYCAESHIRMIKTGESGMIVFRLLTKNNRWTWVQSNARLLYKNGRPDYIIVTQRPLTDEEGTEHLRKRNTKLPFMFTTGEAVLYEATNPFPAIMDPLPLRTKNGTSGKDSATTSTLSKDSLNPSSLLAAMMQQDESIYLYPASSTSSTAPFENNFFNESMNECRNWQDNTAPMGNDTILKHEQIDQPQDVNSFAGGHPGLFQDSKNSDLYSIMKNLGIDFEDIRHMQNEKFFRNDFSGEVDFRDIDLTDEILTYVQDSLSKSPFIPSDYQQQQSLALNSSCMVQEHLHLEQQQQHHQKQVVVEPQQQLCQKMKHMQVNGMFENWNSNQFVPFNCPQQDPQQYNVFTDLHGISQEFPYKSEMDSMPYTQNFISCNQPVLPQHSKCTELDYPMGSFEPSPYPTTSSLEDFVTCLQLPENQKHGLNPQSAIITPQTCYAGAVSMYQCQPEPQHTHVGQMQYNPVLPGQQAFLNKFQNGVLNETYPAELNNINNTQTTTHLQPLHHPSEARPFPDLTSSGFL
ABCB6 inh 2 = blocks the human ABCB6 transporter | 360,000 compounds, 0.19% hits | fluorescence ratio to DMSO, % at 10 µM | K562-ABCB6 porphyrin accumulation, flow cytometry, 1 h; stronger effect = lower value | Q9NP58;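 active = fluorescence ratio to DMSO below 75%, the collection mean minus 3 SD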;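 note: signal is porphyrin accumulated inside mitochondria; lower ratio means ABCB6 inhibition with less porphyrin fluorescence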
GAA850 FXN act = activators of GAA850 frataxin (FXN) promoter. HEK293 lucGAA850 FXN promoter luciferase reporter, 24 h; percent of 10 µM SAHA response. activation, % at 6 µM. 360,000 compounds, 0.56% hits. AID 540364;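 active = activation above the average of all compounds screened plus 3 SD, cutoff fixed separately per campaign, cut at about 7.5% in these data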
SR-BI uptake up = enhances SR-BI lipid uptake from DiI-HDL; CHO ldlA[mSR-BI] cells, DiI-HDL uptake fluorescence, 3 h; 100 = double the neutral-control signal; activation, % at 12.5 µM; 320,000 compounds, 0.096% hits;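 active = mean replicate activation of at least 60% and every replicate at or above 60%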
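Assay system: LDL receptor-deficient CHO ldlA cells overexpressing murine SR-BI / Medium: BSA-supplemented, HEPES-buffered Ham's F12, pH 7.4 / Probe or stimulus: DiI-labelled HDL at 10 µg/mL final / Timing: compound with DiI-HDL co-incubation, 3 h at 37 °C / Technique: bottom-read cell fluorescence after medium removal, ex 550/em 595 nm / Measure: HDL uptake via cellular fluorescence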
A number is an active result; n = inactive; x = no result given.

SMILES | SR-BI DiI inh | HIF act | AHR act | ABCB6 inh 2 | GAA850 FXN act | SR-BI uptake up
Cc1ccc(NC(=O)c2cc(Cl)nc3ccccc23)cc1 | n | n | n | n | n | n
O=C(c1cc(-c2ccc(Cl)cc2)on1)N1CCOCC1 | n | n | n | n | n | n
O=C(Nc1ccc(O)c(-c2nc3ccccc3s2)c1)C1=COCCO1 | n | n | 49.7 | n | n | n
CN(Cc1ccccc1)S(=O)(=O)c1cccs1 | n | n | n | n | n | n
COC(=O)c1cc(S(=O)(=O)NCCc2ccc(SC)cc2)c[nH]1 | n | n | n | n | n | n
COc1cc(NC(=O)C2C3C=CC(C3)C2C(=O)O)ccc1NC(=O)c1ccccc1 (configuration not stated) | n | n | 56 | n | n | n
CCc1ccc(Nc2ncccc2C#N)cc1 | n | n | 52 | n | n | n
COc1cccc(/C=N/NC(=O)c2nc(-c3ccccc3)cc(-c3ccccc3)n2)c1 | 81 | n | n | n | n | n
C=CCNC(=O)C1CC1(c1ccccc1)c1ccccc1 (configuration not stated) | n | n | n | n | n | n
COCCn1c(=NC(=O)c2ccc(S(=O)(=O)N3CCc4ccccc4C3)cc2)sc2cc(OC)ccc21 | 72 | n | n | n | n | n
COc1ccc(S(=O)(=O)N2CCN(C)CC2)cc1Br | n | n | n | n | n | n
COc1ccc(-c2noc(CCC(=O)NCCc3ccccc3)n2)cc1 | n | n | n | n | n | n
Cc1cc(C(=O)N/N=C/c2cc(N=Nc3ccccc3)ccc2O)n[nH]1 | 115 | 19 | n | n | n | n
Cc1cccc(OC(=O)NCCOC(=O)N(O)c2ccc(Cl)cc2)c1 | n | n | 52.6 | n | n | n
CCCC(=O)Nc1ccc2c(c1)c1ccccc1n2CC | n | n | 69 | n | n | n
Cc1nn(C(=O)c2cccnc2)c(C)c1Sc1ccccc1 | n | 103 | n | n | n | n
Cc1cc(C(=O)N/N=C/c2c(C)n(C)c3ccccc23)n[nH]1 | n | n | 77 | n | n | n
Oc1c(C=Nc2cccc3cccnc23)sc2ccccc12 | x | n | 58 | x | x | x
O=C(NCc1ccccc1C(F)(F)F)C1CC(c2ccccc2C(F)(F)F)=NO1 (configuration not stated) | n | n | n | n | n | n
CCCCN1C(=O)C2(NNc3ccccc3O2)c2ccccc21 (configuration not stated) | n | n | 69 | n | n | n
O=C(O)/C=C\C(=O)Nc1ccccc1C#Cc1ccc(Br)cc1 | n | n | 68.6 | n | n | n
COc1ccc(NC(=O)c2sc(NC(=O)C3CC3)nc2C)cc1 | n | n | n | n | n | n
CCc1ccccc1NC(=O)NCc1ccc2c(c1)OCO2 | n | n | 68 | n | n | n
Cc1cc(C(=O)N/N=C/c2cc([N+](=O)[O-])ccc2O)c2ccccc2n1 | 118 | n | n | n | n | n
O=C(Nc1cccc(Cl)c1)c1nc[nH]c1C(=O)NCCCNC(=O)c1[nH]cnc1C(=O)Nc1cccc(Cl)c1 | n | x | n | n | n | n
SMILES | SR-BI DiI inh | HIF act | AHR act | ABCB6 inh 2 | GAA850 FXN act | SR-BI uptake up
CCC(C)NC(=O)CSc1nc2ccccc2c(=O)n1Cc1ccc(OC)cc1 (configuration not stated) | n | n | n | n | n | n
Cc1cc(Cl)ccc1OCC(=O)Nc1ccc(CN2CCOCC2)cc1 | n | n | x | n | n | n
Cc1c(C(=O)OC2CCCC2)[nH]c2c1C(=O)CC(c1ccco1)C2 (configuration not stated) | n | n | 57 | n | n | n
CSCC(C)N1CCC(n2nccc2NC(=O)c2ccccc2C)CC1 (configuration not stated) | n | n | n | n | n | x
COC(=O)N/N=C/c1cc(Cl)cc(Cl)c1OCc1ccc(F)cc1 | 84 | n | 55 | n | n | n
NC(=S)N/N=C/c1ccc2cccc(OCc3ccccc3)c2n1 | n | n | n | n | n | n
Cc1ccc(NC(=O)c2ccc3c(c2)OCCO3)cc1 | n | n | n | n | n | n
Cc1cccc(CS(=O)(=O)c2nnc([C@H](Cc3ccccc3)NC(=O)OC(C)(C)C)o2)c1 | n | n | n | n | n | n
Cc1cc(-c2ccccc2)nc(N/N=C/c2cccnc2)n1 | n | n | n | n | n | n
C/C=C\C(=O)Nc1cccc(C2=NOC3(C2)C[C@H](C(N)=O)N(C(=O)Cc2ccc([N+](=O)[O-])cc2)C3)c1 (some centres not stated) | n | n | n | n | n | n
Cn1nc(C(F)(F)F)cc1C(=O)NC1CCCCCC1 | n | 237 | n | n | n | n
COc1cc(NC(=O)c2ccc(Cl)cc2Cl)ccc1NC(=O)c1cccs1 | 73.3 | n | n | n | n | n
Cc1cc(C)nc(Nc2n[nH]c(-c3ccccc3Br)n2)n1 | n | n | n | n | n | n
O=C(/C=C/c1ccc(Br)o1)Nc1nnc(C2CC2)s1 | x | n | 66 | x | x | x
CC(=O)c1ccc(NC(=O)C(C)Sc2nnc(C3CC3)n2C2CC2)cc1 (configuration not stated) | 76.4 | x | n | n | n | n
CCCCOC(=O)Nc1nnc(-c2ccccc2OC)s1 | n | n | n | n | n | n
CN(C)c1ccc(-c2c(-c3ccc4c(c3)OCO4)noc2-c2ccsc2)cn1 | n | n | n | n | n | n
CC1C/C(=N/Nc2nc3ccccc3[nH]2)CC(C)(C)C1 (configuration not stated) | n | n | 89 | n | n | n
Cc1ccc(N2CC(C(=O)Nc3nccs3)CC2=O)cc1Cl (configuration not stated) | n | n | n | n | n | n
C=CCn1c(=NC(=O)C2CC2)sc2cc(NC(C)=O)ccc21 | n | n | 62.0 | n | n | n
COc1ccc(C2CC(c3c(O)cc(C)oc3=O)=NCCS2)c(OC)c1 (configuration not stated) | 78 | x | n | n | n | n
Cc1ccc(NS(=O)(=O)c2ccc(Cl)s2)cc1S(=O)(=O)N(C)C | n | n | n | n | n | n
O=C(Nc1cccc([N+](=O)[O-])c1)c1[nH]ncc1Cl | n | n | 74.6 | n | n | n
O=c1oc2ccccc2cc1-c1nnc(-c2cccc(Br)c2)o1 | n | n | n | n | n | n
COc1ccc(NC(=O)c2sc3ncnc(N4CCN(c5ccccn5)CC4)c3c2C)cc1Cl | n | n | n | n | n | n
Cc1cccc(C)c1Nc1nnc(SCc2nc3ccccc3c(=O)[nH]2)s1 | n | n | 69 | n | n | n
COc1ccc(OC)c(NC(=O)Cc2csc(NC(=O)Nc3ccccc3OC)n2)c1 | 76 | n | n | n | n | n
CCOC(=O)C1CCCN(C(=O)c2ccc(S(=O)(=O)N3CCOCC3)cc2)C1 (configuration not stated) | n | x | n | n | n | n
Cc1nc2c(cc1C(=O)N/N=C/c1ccc([N+](=O)[O-])cc1)c(=O)n(C)c(=O)n2C | n | n | n | n | n | n
